Source: ChEMBL document CHEMBL1629712, “Design, synthesis and discovery of 5-hydroxyaurone derivatives as growth inhibitors against HUVEC and some cancer cell lines” (Eur J Med Chem, 2010)

Experiments:
[1] = Selectivity ratio of CC50 for human CCC-HPF1 cells to IC50 for HUVEC; format: ADME, cell-based; settings: CCC-HPF1 cells versus HUVEC, read-out: Ratio CC50/IC50
[2] = Antiproliferative activity against human CCC-HPF1 cells after 96 hrs by MTT assay; format: cell-based
Outline: (§1)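 MTT viability. Seeding was 1000 cells/well for HUVEC, 1500 for MCF-7 and CCC-HPF-1, and 2000 for A549. After 20 h attachment, compound or carrier was added from 2% DMSO/PBS stocks (final DMSO 0.1%), in triplicate per concentration.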

[3] = test system: HUVEC; experiment: Antiangiogenic activity in HUVEC after 96 hrs by MTT assay; format: functional, cell-based; settings: Homo sapiens; outline: as §1
[4] = test system: MCF7; experiment: Antiproliferative activity against human MCF7 cells after 96 hrs by MTT assay; settings: MCF7, 96 h
[5] = test system: A549; experiment: Antiproliferative activity against human A549 cells after 96 hrs by MTT assay; format: functional, cell-based; settings: A549, 96 h; outline: as §1

Row | IC50 [4] [µM] | IC50 [5] [µM] | Structure (SMILES) | selectivity ratio [1] | CC50 at 96 h [2] [µM] | IC50 [3] [µM]
1 | 10.1 | 18.7 | CN(C)c1ccc(/C=C2\Oc3ccc(O)cc3C2=O)cc1 | 20 | 25.1 | 1.35
2 | ≥ 50 | ≥ 50 | CO[C@@H]1[C@H](OC(=O)/C=C/C=C/C=C/C=C/C(=O)O)CC[C@]2(CO2)[C@H]1[C@@]1(C)O[C@@H]1CC=C(C)C [FUMAGILLIN] |  |  | 0.0089
